Data reported in ChEMBL document CHEMBL1177835, “A note to the biological activity of benzoxazine derivatives containing the thioxo group” (Eur J Med Chem, 2010).
Values after ≈ are worked out from the molar mass of the structure shown.

Experiments:
[1] = system: Mycobacterium tuberculosis; assay: Antimycobacterial activity against Mycobacterium tuberculosis CNCTC My 331/88 after 14 days by microdilution method; assay type: functional; settings: CNCTC My 331/88, 336 h
Outline: (§1)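 MIC determined by a dilution micromethod. Strains came from the Czech National Collection of Type Cultures, Prague. Compounds were added to the medium as DMSO solutions. Each inoculum was also plated in parallel on Löwenstein–Jensen medium to check its sterility and growth. The M. avium strain is identical with ATCC 25291 and resistant to INH.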

HUVEC = assay: Antiproliferative activity against HUVEC after 72 hrs by using methylene blue staining; assay type: cell-based; settings: human
Outline: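 HUVEC in culture medium with ultraglutamine, gentamicin, 10% heat-inactivated FBS, 37 °C. Harvested in log phase by trypsinization; about 10,000 cells/well. Compounds in DMSO, diluted in DMEM, incubated 72 h at 37 °C, 5% CO2. Cells then glutaraldehyde-fixed, stained with 0.05% methylene blue for 15 min, eluted with 0.33 N HCl, OD 660 nm. GI50 taken at 50% intersection versus untreated control.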

Mycobacterium kansasii [2] = assay: Antimycobacterial activity against Mycobacterium kansasii CNCTC My 235/80 after 14 days by microdilution method; assay type: functional; settings: CNCTC My 235/80, 336 h
Outline: (§2)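 Dilution micromethod for MIC; compounds added to medium as DMSO solutions. Each strain also inoculated onto Löwenstein–Jensen medium to control inoculum sterility and growth. Strain 6509/96 is a clinical isolate; CNCTC strains from the Czech national type culture collection.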

Mycobacterium kansasii [3] = assay: Antimycobacterial activity against Mycobacterium kansasii 6509/96 after 14 days by microdilution method; assay type: functional; settings: for MIC: 6509/96, 336 h; outline: as §2
Mycobacterium avium [4] = assay: Antimycobacterial activity against Mycobacterium avium CNCTC My 330/88 after 14 days by microdilution method; assay type: functional; settings: CNCTC My 330/88, 336 h; outline: as §1
[5] = system: Mycobacterium tuberculosis; assay: Antimycobacterial activity against Mycobacterium tuberculosis CNCTC My 331/88 after 21 days by microdilution method; assay type: functional; settings: CNCTC My 331/88, 504 h; outline: as §1
Mycobacterium avium [6] = assay: Antimycobacterial activity against Mycobacterium avium CNCTC My 330/88 after 21 days by microdilution method; assay type: functional; settings: CNCTC My 330/88, 504 h; outline: as §1
HeLa = assay: Cytotoxicity against human HeLa cells after 72 hrs by using methylene blue staining; assay type: functional, cell-based
Outline: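 HeLa cells in RPMI 1640 with supplements, preincubated 48 h without compound. Compound dilutions were then applied to subconfluent monolayers for 72 h at 37 °C, 5% CO2. Cells were glutaraldehyde-fixed, stained with 0.05% methylene blue, eluted with 0.33 N HCl and read at OD 660 nm. CC50 taken at 50% intersection versus negative control.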

Mycobacterium kansasii [7] = assay: Antimycobacterial activity against Mycobacterium kansasii CNCTC My 235/80 after 21 days by microdilution method; assay type: functional; settings: CNCTC My 235/80, 504 h; outline: as §2
Mycobacterium kansasii [8] = assay: Antimycobacterial activity against Mycobacterium kansasii 6509/96 after 21 days by microdilution method; assay type: functional; settings: 6509/96, 504 h; outline: as §2
K562 = assay: Antiproliferative activity against human K562 cells after 72 hrs by celltiter-blue assay; assay type: functional, cell-based
Outline: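 K-562 grown in RPMI 1640 with ultraglutamine, gentamicin, 10% heat-inactivated FBS at 37 °C; about 10,000 cells/well. Compounds dissolved in DMSO and diluted in DMEM, incubated 72 h at 37 °C, 5% CO2. Viability read by CellTiter-Blue resazurin reduction. GI50 taken where the dose-response curve crosses 50% of untreated control.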

Row | Structure (SMILES) | MIC [1] [µM] | Activity (HUVEC) | MIC (Mycobacterium kansasii [2]) [µM] | MIC (Mycobacterium kansasii [3]) [µM] | MIC (Mycobacterium avium [4]) [µM] | MIC [5] [µM] | MIC (Mycobacterium avium [6]) [µM] | Activity (HeLa) | MIC (Mycobacterium kansasii [7]) [µM] | MIC (Mycobacterium kansasii [8]) [µM] | Activity (K562) | Activity (Mycobacterium kansasii [3])
1 | O=c1oc2ccccc2c(=O)n1Cc1ccccc1 | 32 (≈ 8.1 µg/mL) | Toxic | 62.5 (≈ 15.8 µg/mL) | 62.5 (≈ 15.8 µg/mL) | 32 (≈ 8.1 µg/mL) | 32 (≈ 8.1 µg/mL) | 62.5 (≈ 15.8 µg/mL) | Toxic | 62.5 (≈ 15.8 µg/mL) | 62.5 (≈ 15.8 µg/mL) | Toxic | –
2 | O=c1oc2ccccc2c(=O)n1Cc1ccc(Cl)c(Cl)c1 | 32 (≈ 10.3 µg/mL) | Toxic | 62.5 (≈ 20.1 µg/mL) | 62.5 (≈ 20.1 µg/mL) | 32 (≈ 10.3 µg/mL) | 32 (≈ 10.3 µg/mL) | 32 (≈ 10.3 µg/mL) | Toxic | 62.5 (≈ 20.1 µg/mL) | 62.5 (≈ 20.1 µg/mL) | Toxic | –
3 | Cc1ccc2oc(=O)n(Cc3ccccc3)c(=S)c2c1 | 1 (≈ 0.283 µg/mL) | Toxic | 1 (≈ 0.283 µg/mL) | 1 (≈ 0.283 µg/mL) | 2 (≈ 0.567 µg/mL) | 1 (≈ 0.283 µg/mL) | 2 (≈ 0.567 µg/mL) | Toxic | 2 (≈ 0.567 µg/mL) | 2 (≈ 0.567 µg/mL) | Toxic | –
4 | O=c1oc2c(Cl)cc(Cl)cc2c(=O)n1Cc1ccc(Cl)c(Cl)c1 | 62.5 (≈ 24.4 µg/mL) | Toxic | 125 (≈ 48.9 µg/mL) | 125 (≈ 48.9 µg/mL) | 125 (≈ 48.9 µg/mL) | 125 (≈ 48.9 µg/mL) | 125 (≈ 48.9 µg/mL) | Toxic | 125 (≈ 48.9 µg/mL) | 125 (≈ 48.9 µg/mL) | Toxic | –
5 | O=c1oc2ccc(Cl)cc2c(=S)n1Cc1ccccc1 | 1 (≈ 0.304 µg/mL) | Toxic | 8 (≈ 2.43 µg/mL) | 4 (≈ 1.22 µg/mL) | 4 (≈ 1.22 µg/mL) | 2 (≈ 0.608 µg/mL) | 8 (≈ 2.43 µg/mL) | Toxic | 8 (≈ 2.43 µg/mL) | 4 (≈ 1.22 µg/mL) | Toxic | –
6 | O=c1oc2ccc(Cl)cc2c(=O)n1Cc1ccc(Cl)c(Cl)c1 | 16 (≈ 5.71 µg/mL) | Toxic | 62.5 (≈ 22.3 µg/mL) | 62.5 (≈ 22.3 µg/mL) | 16 (≈ 5.71 µg/mL) | 16 (≈ 5.71 µg/mL) | 32 (≈ 11.4 µg/mL) | Toxic | 62.5 (≈ 22.3 µg/mL) | 62.5 (≈ 22.3 µg/mL) | Toxic | –
7 | O=c1oc2ccc(Cl)cc2c(=O)n1Cc1ccccc1 | 62.5 (≈ 18 µg/mL) | Toxic | 32 (≈ 9.21 µg/mL) | 125 (≈ 36 µg/mL) | 32 (≈ 9.21 µg/mL) | 125 (≈ 36 µg/mL) | 62.5 (≈ 18 µg/mL) | Toxic | 62.5 (≈ 18 µg/mL) | 125 (≈ 36 µg/mL) | Toxic | –
8 | O=c1oc2c(Cl)cc(Cl)cc2c(=S)n1Cc1ccc(Cl)c(Cl)c1 | 2 (≈ 0.814 µg/mL) | Toxic | 16 (≈ 6.51 µg/mL) | 16 (≈ 6.51 µg/mL) | 4 (≈ 1.63 µg/mL) | 2 (≈ 0.814 µg/mL) | 4 (≈ 1.63 µg/mL) | Toxic | 16 (≈ 6.51 µg/mL) | 16 (≈ 6.51 µg/mL) | Toxic | –
9 | O=c1oc2ccc(Cl)cc2c(=O)n1Cc1ccc(F)cc1 | 32 (≈ 9.78 µg/mL) | Toxic | 62.5 (≈ 19.1 µg/mL) | – | 32 (≈ 9.78 µg/mL) | 32 (≈ 9.78 µg/mL) | 32 (≈ 9.78 µg/mL) | Toxic | 62.5 (≈ 19.1 µg/mL) | 125 (≈ 38.2 µg/mL) | Toxic | Toxic
10 | O=c1oc2ccc(Br)cc2c(=S)n1Cc1ccccc1 | 1 (≈ 0.348 µg/mL) | Toxic | 8 (≈ 2.79 µg/mL) | 4 (≈ 1.39 µg/mL) | 8 (≈ 2.79 µg/mL) | 2 (≈ 0.696 µg/mL) | 8 (≈ 2.79 µg/mL) | Toxic | 8 (≈ 2.79 µg/mL) | 8 (≈ 2.79 µg/mL) | Toxic | –
11 | O=c1oc2ccc(Br)cc2c(=S)n1Cc1ccc(Cl)c(Cl)c1 | 2 (≈ 0.834 µg/mL) | Toxic | 16 (≈ 6.67 µg/mL) | 16 (≈ 6.67 µg/mL) | 8 (≈ 3.34 µg/mL) | 4 (≈ 1.67 µg/mL) | 8 (≈ 3.34 µg/mL) | Toxic | 16 (≈ 6.67 µg/mL) | 16 (≈ 6.67 µg/mL) | Toxic | –
12 | Cc1ccc2oc(=O)n(Cc3ccccc3)c(=O)c2c1 | 32 (≈ 8.55 µg/mL) | Toxic | 62.5 (≈ 16.7 µg/mL) | 62.5 (≈ 16.7 µg/mL) | 32 (≈ 8.55 µg/mL) | 62.5 (≈ 16.7 µg/mL) | 62.5 (≈ 16.7 µg/mL) | Toxic | 62.5 (≈ 16.7 µg/mL) | 125 (≈ 33.4 µg/mL) | Toxic | –
13 | O=c1oc2ccc(Cl)cc2c(=S)n1Cc1ccc(F)cc1 | 1 (≈ 0.322 µg/mL) | Toxic | 4 (≈ 1.29 µg/mL) | 4 (≈ 1.29 µg/mL) | 4 (≈ 1.29 µg/mL) | 1 (≈ 0.322 µg/mL) | 4 (≈ 1.29 µg/mL) | Toxic | 8 (≈ 2.57 µg/mL) | 4 (≈ 1.29 µg/mL) | Toxic | –
14 | O=c1oc2ccc(Br)cc2c(=O)n1Cc1ccccc1 | 62.5 (≈ 20.8 µg/mL) | Toxic | 62.5 (≈ 20.8 µg/mL) | 62.5 (≈ 20.8 µg/mL) | 62.5 (≈ 20.8 µg/mL) | 62.5 (≈ 20.8 µg/mL) | 62.5 (≈ 20.8 µg/mL) | Toxic | 125 (≈ 41.5 µg/mL) | 125 (≈ 41.5 µg/mL) | Toxic | –
15 | O=c1oc2ccc(Br)cc2c(=O)n1Cc1ccc(Cl)c(Cl)c1 | 32 (≈ 12.8 µg/mL) | Toxic | 62.5 (≈ 25.1 µg/mL) | 62.5 (≈ 25.1 µg/mL) | 32 (≈ 12.8 µg/mL) | 32 (≈ 12.8 µg/mL) | 32 (≈ 12.8 µg/mL) | Toxic | 62.5 (≈ 25.1 µg/mL) | 62.5 (≈ 25.1 µg/mL) | Toxic | –
